PubChem BioAssay
Activity calls are given as the source filed them.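 The calls were made as follows, unless noted: active = viability at or below 10% of carrier control in both of two separate runs; inconclusive = viability at or below 10% in only one of the two runs; inactive = the rest.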

Legend:
[1] = Her2 expression decrease, cell viability multiplex – SKBR3 breast tumor cells, AlphaScreen, ATP viability, primary screen (AID 461;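 active = Her2 level under about 52% in both replicate screens, with viability over 70% of control, limit read from the data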;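 as to Her2 level: lower value means less Her2 protein in the cells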;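 as to viability: percent of carrier control wells set as 100% viability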); conditions: SKBR3 Her2 protein level, 18-24 h, measured here: SKBR3 viability, ATP luminescence, at 10 µM
[2] = target: Receptor tyrosine-protein kinase erbB-2 (Homo sapiens) (UniProt P04626); test: as above; conditions: 18-24 h, at 10 µM, stronger effect = lower value
Receptor tyrosine-protein kinase erbB-2 (Homo sapiens), sequence (P04626 whole entry, looked up): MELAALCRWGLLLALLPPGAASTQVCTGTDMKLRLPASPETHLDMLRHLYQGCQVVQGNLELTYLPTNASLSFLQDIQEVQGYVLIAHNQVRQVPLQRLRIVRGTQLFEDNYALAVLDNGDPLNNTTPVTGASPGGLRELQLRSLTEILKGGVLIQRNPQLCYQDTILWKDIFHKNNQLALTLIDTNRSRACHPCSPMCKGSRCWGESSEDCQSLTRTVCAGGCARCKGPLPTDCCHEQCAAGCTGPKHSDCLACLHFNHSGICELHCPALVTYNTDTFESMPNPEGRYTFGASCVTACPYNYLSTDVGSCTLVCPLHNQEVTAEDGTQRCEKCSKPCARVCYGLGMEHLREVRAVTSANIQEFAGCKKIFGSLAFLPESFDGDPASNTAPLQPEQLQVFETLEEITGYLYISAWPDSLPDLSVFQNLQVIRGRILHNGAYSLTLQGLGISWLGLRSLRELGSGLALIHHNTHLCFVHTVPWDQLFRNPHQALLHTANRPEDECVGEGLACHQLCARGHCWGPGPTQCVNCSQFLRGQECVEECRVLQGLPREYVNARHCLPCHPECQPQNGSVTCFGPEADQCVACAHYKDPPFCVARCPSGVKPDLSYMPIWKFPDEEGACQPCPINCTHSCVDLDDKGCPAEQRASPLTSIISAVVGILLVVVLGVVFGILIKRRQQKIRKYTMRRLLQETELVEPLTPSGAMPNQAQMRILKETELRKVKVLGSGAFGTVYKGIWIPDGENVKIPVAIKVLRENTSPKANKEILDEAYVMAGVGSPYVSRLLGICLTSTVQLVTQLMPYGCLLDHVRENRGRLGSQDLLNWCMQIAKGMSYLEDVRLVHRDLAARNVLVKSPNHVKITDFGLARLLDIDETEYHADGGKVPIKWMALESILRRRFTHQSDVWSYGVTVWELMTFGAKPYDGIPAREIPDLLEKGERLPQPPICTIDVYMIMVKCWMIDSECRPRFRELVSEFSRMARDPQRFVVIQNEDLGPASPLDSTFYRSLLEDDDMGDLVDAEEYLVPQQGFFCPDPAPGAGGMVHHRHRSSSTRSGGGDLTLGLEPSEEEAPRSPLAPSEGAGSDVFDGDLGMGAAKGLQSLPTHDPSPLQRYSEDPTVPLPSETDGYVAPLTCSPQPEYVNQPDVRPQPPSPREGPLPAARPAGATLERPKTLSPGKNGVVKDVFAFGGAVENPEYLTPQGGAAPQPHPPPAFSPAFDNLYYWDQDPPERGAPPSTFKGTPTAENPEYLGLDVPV

[3] = reduced viability of SK-BR-3 breast cancer cells – cell-based, 24 h, human, pilot screen (AID 572); conditions: SK-BR-3 viability, CellTiter-Glo luminescence, at 10 µM, stronger effect = lower value;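 also: compound exposure lasted between 18 and 24 h rather than exactly 24 h; 100% = carrier-treated control wells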
[4] = HUVEC growth inhibition – cell-based, human, primary screen (AID 575;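 active = viability at or below 30% in both replicate assays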;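 also: 100% = median of untreated cell wells with 0.1% DMSO on each plate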); conditions: HUVEC proliferation, CellTiter-Glo luminescence, 72 h; at 10 µM; stronger effect = lower value
Method in brief: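 Assay system: primary human umbilical vein endothelial cells / Buffer or medium: endothelial basal medium with 2% FBS plus growth supplements / Compound dosing: one dose, 10 µM final, 0.1% DMSO / Timing: 72 h treatment at 37 °C / Signal: CTG luminescence / Benchmarks: 32 DMSO-only cell-control wells (high), 32 MePR drug-control wells (low) per plate / Plate: collagen-coated 384-well format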

[5] = H69AR cell proliferation blockers – human, duplicate replicates, primary screen (AID 580;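 active = viability at or under a set limit in both replicates, limit being median viability minus 3 SD, cut at about 48% in these data, passing the limit was not always enough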;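 also: 100% = mean luminescence of untreated wells and 0% = no signal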); conditions: H69AR lung tumor cells viability, ATP luminescence, 72 h; at 10 µM; stronger effect = lower value
[6] = MRP1 drug-resistance reversers in H69AR cells – cell-based, doxorubicin co-treatment, pilot screen (AID 601;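 active = viability loss from added drug above about 55%, and viability with drug at most 40%, in both replicates, limit read from the data, passing the limit was not always enough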); conditions: CellTiter-Glo, 72 h, at 10 µM; for differential viability (reversal): stronger effect = higher value
[7] = yeast transport mutant growth inhibition pilot in 384-well plates, post-Golgi transport modulator project (AID 636; in the data active = inhibition above about 31%); conditions: absorbance 615 nm, about 18 h, stronger effect = higher value
[8] = growth suppression of yeast trafficking mutant, preliminary HTS, modulators of trafficking downstream of Golgi apparatus project, 1536-format plate, OD 615 nm (AID 637; in the data active = inhibition above about 30%); conditions: yeast transport mutant growth, absorbance 615 nm, 18 h; stronger effect = higher value
[9] = H69AR cells + 2 uM doxorubicin, measured here: viability with 2 uM doxorubicin, stronger effect = lower value
[10] = H69AR cells, compound alone cytotoxicity

SMILES	viability [1] [%]	Her2 level [2]	viability [3]	viability [4]	viability [5]	differential viability (reversal) ([6]; H69AR cells + 2 uM doxorubicin)	viability [6, 9] [%]	viability [6, 10] [%]	inhibition [7]	inhibition [8]
CSCCC(NC(=O)c1ccco1)C(=O)O (stereo not given)	97.5	110% (inactive)	97.5% (inactive)	112% (inactive)	91.8% (inactive)	0.86% (inactive)	91	91.8	-0.93% (inactive)	15% (inactive)
CCOC(=O)c1c(NCc2ccc3c(c2)OCO3)c2ccccc2[nH]c1=O	100	69.5% (inactive)	100% (inactive)	100% (inactive)	87.3% (inactive)	-5.86% (inactive)	93.1	87.3	-8.78% (inactive)	1.33% (inactive)
COC(=O)c1cnn2c(C(F)(F)F)cc(-c3ccco3)nc12	99	80% (inactive)	99% (inactive)	79.9% (inactive)	64.8% (inactive)	-11.7% (inactive)	76.5	64.8	-4.61% (inactive)	0.82% (inactive)
Cn1c2c(c(=O)n(C)c1=O)C(c1cccc(Br)c1)C1C(=O)c3ccccc3C1=N2 (stereo not given)	103	97.5% (inactive)	103% (inactive)	72.5% (inactive)	40.6% (active)	5.16% (inactive)	35.4	40.6	0.27% (inactive)	1.43% (inactive)
CCOc1ccc(N2C(N)=NC(N)=NC2(C)C)cc1	92.5	85% (inactive)	92.5% (inactive)	101% (inactive)	75.4% (inactive)	-26.6% (inactive)	102	75.4	-0.26% (inactive)	12.1% (inactive)
N#CC1=C(SCC(=O)NC2CCCCC2)NC(=O)CC1c1ccco1 (stereo not given)	113	98% (inactive)	113% (inactive)	74.8% (inactive)	30.6% (active)	-52.5% (inactive)	83.1	30.6	-6.53% (inactive)	0.97% (inactive)
CCOCCn1cnc2sc(C(=O)Nc3nc(C)c(C(=O)OCC)s3)c(C)c2c1=O	110	81% (inactive)	110% (inactive)	75.7% (inactive)	78% (inactive)	-14.5% (inactive)	92.5	78	-1.18% (inactive)	-2.42% (inactive)
Cc1ccc(-c2noc(CCC(=O)NC3CCCc4ccccc43)n2)cc1 (stereo not given)	75	85.5% (inactive)	75% (inactive)	83.6% (inactive)	92.5% (inactive)	6.05% (inactive)	86.4	92.5	-4.87% (inactive)	-4.67% (inactive)
CCOC(=O)C1=C(O)CCn2c1nc1ccccc12	122	116% (inactive)	122% (inactive)	101% (inactive)	101% (inactive)	17.7% (inactive)	83.6	101	-8.9% (inactive)	0% (inactive)
COc1ccccc1N=Cc1nc(-c2ccccc2)oc1OC(C)=O	99	82.5% (inactive)	99% (inactive)	79.2% (inactive)	63.1% (inactive)	-13.8% (inactive)	76.8	63.1	-4.61% (inactive)	-2.38% (inactive)
CCc1nc2sc3c(c2c(=O)o1)CCCC3	102	81% (inactive)	102% (inactive)	82.1% (inactive)	96.3% (inactive)	-0.255% (inactive)	96.6	96.3	-7.5% (inactive)	-9.84% (inactive)
CCC(C)NC(=O)c1cc(-c2ccc(OC)cc2)on1 (stereo not given)	106	94% (inactive)	106% (inactive)	118% (inactive)	89.8% (inactive)	0.48% (inactive)	89.3	89.8	-8.24% (inactive)	1.33% (inactive)
CCOc1ccc(OCC)c(NC(=O)CCCN2C(=O)c3cccnc3C2=O)c1	110	128% (inactive)	110% (inactive)	110% (inactive)	85.8% (inactive)	-2.52% (inactive)	88.3	85.8	0.81% (inactive)	7.14% (inactive)
Cc1ccc(C)n1NC(=O)c1ccco1	90	90% (inactive)	90% (inactive)	87.2% (inactive)	94.8% (inactive)	-9.64% (inactive)	104	94.8	-2.76% (inactive)	-3.39% (inactive)
COC(=O)C(C)C1Sc2ccccc2NC1=O (stereo not given)	121	100% (inactive)	121% (inactive)	119% (inactive)	93.9% (inactive)	12.1% (inactive)	81.8	93.9	-7.7% (inactive)	2.83% (inactive)
CCOC(=O)c1ccc(S(=O)(=O)NC2CCCCCCC2)n1C	113	70% (inactive)	113% (inactive)	86.9% (inactive)	104% (inactive)	-3.18% (inactive)	107	104	-1.49% (inactive)	1.11% (inactive)
Cn1c(=O)c2c(ncn2CC(=O)OCC(=O)NC2CCCc3ccccc32)n(C)c1=O (stereo not given)	98	94% (inactive)	98% (inactive)	110% (inactive)	97.7% (inactive)	5.3% (inactive)	92.4	97.7	-0.68% (inactive)	1.59% (inactive)
O=C(NCCC1=CCCCC1)C1CC(=O)N(C2CCCCCC2)C1 (stereo not given)	98	110% (inactive)	98% (inactive)	104% (inactive)	99.5% (inactive)	11% (inactive)	88.5	99.5	-1.15% (inactive)	-0.67% (inactive)
Cc1onc(-c2ccccc2Cl)c1C(=O)Nc1cccc(-c2cn3cccnc3n2)c1	104	84% (inactive)	104% (inactive)	71.4% (inactive)	85.6% (inactive)	1.15% (inactive)	84.5	85.6	-5.39% (inactive)	-1.82% (inactive)
CS(=O)(=O)N(CC(=O)O)c1cccc(Cl)c1	95	120% (inactive)	95% (inactive)	115% (inactive)	95.7% (inactive)	-0.88% (inactive)	96.6	95.7	2.11% (inactive)	2.95% (inactive)
CC(C)(C)C(=O)CNS(=O)(=O)c1ccc(S(=O)(=O)NC2CCCC2)cc1	104	92% (inactive)	104% (inactive)	115% (inactive)	98.8% (inactive)	11.2% (inactive)	87.6	98.8	-3.56% (inactive)	1.9% (inactive)
COc1cccc(/C=N/n2c(C)nc3ccccc32)c1OC	91	93.5% (inactive)	91% (inactive)	52.1% (inactive)	91.9% (inactive)	3.66% (inactive)	88.3	91.9	-2.4% (inactive)	-6.35% (inactive)
Cc1ccc(C(=O)OCC(=O)c2ccc(Cl)s2)s1	93.5	101% (inactive)	93.5% (inactive)	96% (inactive)	97.4% (inactive)	6.55% (inactive)	90.8	97.4	-0.93% (inactive)	-10.3% (inactive)
CC(=O)Nn1c(C)nnc1-n1nc(C)cc1C	126	112% (inactive)	126% (inactive)	77.5% (inactive)	97.8% (inactive)	4.38% (inactive)	93.4	97.8	-1.95% (inactive)	-1.64% (inactive)
CCOC(=O)c1c(C)[nH]c(C=Nc2ccccc2)c1O	94	91.5% (inactive)	94% (inactive)	106% (inactive)	101% (inactive)	10.2% (inactive)	90.8	101	-4.13% (inactive)	11.4% (inactive)
CCC(=O)N1CCc2cc(S(=O)(=O)CCC(=O)Nc3ccc(C)c(F)c3)ccc21	100	98.5% (inactive)	100% (inactive)	91.6% (inactive)	83.3% (inactive)	2.27% (inactive)	81.1	83.3	-4% (inactive)	1.8% (inactive)
CC(C)N(C(=O)CSc1nnc(-c2cc3ccccc3cc2O)n1Cc1ccco1)C(C)C	90.5	76% (inactive)	90.5% (inactive)	66.4% (inactive)	83.4% (inactive)	1.54% (inactive)	81.9	83.4	-5.81% (inactive)	-0.66% (inactive)
FC(F)(F)c1cccc(N2CCN(Cc3cccnc3)CC2)c1	90.5	99.5% (inactive)	90.5% (inactive)	101% (inactive)	110% (inactive)	25.3% (inactive)	84.9	110	-0.4% (inactive)	-1.61% (inactive)
